Results: ChEMBL document CHEMBL5223160, “Lipase-Catalyzed Synthesis and Biological Evaluation of N-Picolineamides as Trypanosoma cruzi Antiproliferative Agents” (ACS Med Chem Lett, 2023)
Activity calls are given as the source filed them. The calls are words filed in the database; no cut-off is given here.

Legend:
Vero = test: Cytotoxicity against african green monkey Vero cells at 10 to 600 uM incubated for 72 hrs by resazurin dye based fluorescence assay; assay type: toxicity, cell-based; conditions: chlorocebus sabaeus, dose 10-600 µM
How it was run: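 Vero cells were exposed to compounds at 10–600 μM for 72 h at 37 °C. Viability was read by resazurin fluorescence at 590 nm. CC50 was taken as the concentration reducing cell proliferation by 50%, reported ± standard deviation.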

Trypanosoma cruzi [1] = test: Antitrypanosomal activity against GFP-expressing intracellular Trypanosoma cruzi Y trypomastigotes infected in african green monkey Vero cells assessed as decrease in infection level incubated for 72 hrs by fluorescence based microplate reader analysis; assay type: functional, organism-based
How it was run: (§1)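 Vero cells infected with GFP-expressing T. cruzi Y-strain parasites. After parasite removal, compounds were added at one-tenth of their Vero CC50. At 72 h postinfection, cells were lysed and parasite fluorescence was read. Percentage of infected cells and amastigotes per 100 cells were also determined, with nifurtimox as reference.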

Trypanosoma cruzi [2] = test: (§2) Antitrypanosomal activity against GFP-expressing intracellular Trypanosoma cruzi Y trypomastigotes infected in african green monkey Vero cells assessed as decrease in number of amastigotes/100 cells incubated for 72 hrs by fluorescence based microplate reader analysis; assay type: functional, organism-based; how it was run: as §1
Trypanosoma cruzi [3] = test: as §2, with “reduction” for “decrease”, “infected cell percentage at 40 uM” for “number of amastigotes/100 cells”, “hrs in the presence of nifurtimox” for “hrs”; assay type: functional, organism-based
How it was run: (§3)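 GFP T. cruzi Y-infected Vero cells were cotreated after parasite removal with nifurtimox at 35 μM plus test compound at 20 μM or 40 μM. At 72 h postinfection, percentage of infected cells was determined against nontreated infected controls. Significance was set at p < 0.05.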

Trypanosoma cruzi [4] = test: Antitrypanosomal activity against GFP-expressing intracellular Trypanosoma cruzi Y trypomastigotes infected in african green monkey Vero cells assessed as inhibition of parasite proliferation incubated for 72 hrs by fluorescence based microplate reader analysis
Trypanosoma cruzi [5] = test: as §2, with “reduction” for “decrease”, “infected cell percentage at 20 uM” for “number of amastigotes/100 cells”, “hrs in the presence of nifurtimox” for “hrs”; assay type: functional, organism-based; how it was run: as §3

Row | Compound | Activity (Vero) | also measured
1 | CCCCCCCC/C=C/CCCCCCCC(=O)NCc1cccnc1 | Non-Toxic | 
2 | CCCCCCCCC/C=C\CCCCCCC(=O)O | Toxic | 
3 | CCCCCCCCCCCC(=O)NCc1ccncc1 | Non-Toxic | 
4 | CC/C=C/C/C=C/C/C=C/CCCCCCCC(=O)O | Toxic | 
5 | CCCCCCCC/C=C/CCCCCCCC(=O)NCc1ccccn1 | Non-Toxic | Activity (Trypanosoma cruzi [1]): Active; Activity (Trypanosoma cruzi [2]): Active; Activity (Trypanosoma cruzi [3]): Active; IC50 (Trypanosoma cruzi [4]): 47.6 µM
6 | CCCCCCCC/C=C\CCCCCCCC(=O)NCc1cccnc1 | Non-Toxic | 
7 | CCCCCCCCCCCCCCCC(=O)NCc1ccncc1 | Non-Toxic | 
8 | CCCCCCCCCCCC(=O)NCc1ccccn1 | Non-Toxic | IC50 (Trypanosoma cruzi [4]): > 100 µM
9 | CC/C=C\C/C=C\C/C=C\CCCCCCCC(=O)NCc1cccnc1 | Non-Toxic | 
10 | CCCCCCCCCCCCCCCCCC(=O)NCc1ccncc1 | Non-Toxic | 
11 | CC(=O)NCc1ccncc1 | Non-Toxic | 
12 | CCCCCCCC/C=C\CCCCCCCC(=O)NCc1ccccn1 | Non-Toxic | 
13 | CCCCC/C=C\C/C=C\CCCCCCCC(=O)NCc1cccnc1 | Non-Toxic | 
14 | CC/C=C\C/C=C\C/C=C\CCCCCCCC(=O)NCc1ccccn1 | Non-Toxic | 
15 | CCCCCCCCCCCCCCCCCC(=O)NCc1ccccn1 | Non-Toxic | Activity (Trypanosoma cruzi [1]): Active; Activity (Trypanosoma cruzi [2]): Active; Activity (Trypanosoma cruzi [5]): Active; IC50 (Trypanosoma cruzi [4]): 16.4 µM
16 | CCCCC/C=C/C/C=C/CCCCCCCC(=O)O | Toxic | 
17 | CCCCCCCCCCCCCCCCCC(=O)NCc1cccnc1 | Non-Toxic | 
18 | CCCCCCCC/C=C/CCCCCCCC(=O)NCc1ccncc1 | Non-Toxic | 
19 | CCCCCCCCCCCC(=O)NCc1cccnc1 | Non-Toxic | 
20 | CCCCCC(=O)NCc1ccncc1 | Non-Toxic | 
21 | CCCCC/C=C\C/C=C\CCCCCCCC(=O)NCc1ccccn1 | Non-Toxic | 
